Structures are written as SMILES. pIC50, pKi: −log10 of the molar value. Bounds are passed on as bounds.

Series [1] has as its system Human immunodeficiency virus. The series can be described thus: The inhibition of compound was determined by reverse transcriptase assay using RNA as template. It is filed as functional. Summed up: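 HIV reverse transcriptase assay with poly(rA):oligo(dT) as RNA template/primer. Various triphosphate concentrations were tested, and Ki was derived from Dixon plots.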

Series [2] relates to Human immunodeficiency virus. In words: The inhibition of compound was determined by reverse transcriptase assay using DNA as template. It is filed as functional. Summed up: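 HIV reverse transcriptase assay (DNA-dependent DNA polymerase activity) with poly(dA):oligo(dT) as DNA template/primer. Various triphosphate concentrations were tested, and Ki was derived from Dixon plots.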

Series [3] has as its system CCRF-CEM. The series can be described thus: In vitro antiviral test was performed on HIV(LAV strain) infected CEM cells. It is filed as functional. As to conditions: Homo sapiens, read-out: ID50 (the source's name). Put shortly: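 CEM-F cells infected with about 30 TCID50 of HIV (LAV strain), held 45 min at 37 °C, then given compound at various concentrations in culture medium and incubated 8 days. Virus expression read as p24 gag antigen in culture supernatant by sandwich/enzyme-capture ELISA. ID50 (μM) taken as the dose inhibiting 50% of virus expression.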

A short description of series [4]: The 50% inhibitory concentration expresses cellular toxicity measured against normal human erythrocyte progenitor cells (BFU-E). The note with it: read-out: ID50 (the source's name).
Series [5] in a line: The 50% inhibitory concentration expresses cellular toxicity measured against normal human granulocyte-monocyte cells.
Series [6] deals with CCRF-CEM. The series can be described thus: Cellular toxicity was measured in CEM cells after 8 days by using a [3H]- thymidine uptake assay. It is filed as cell-based. As to conditions: human, 192 h, read-out: TCID50. Put shortly: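 Uninfected CEM cells treated with various compound concentrations for 8 days; cytotoxicity read by [3H]thymidine uptake and expressed as 50% tissue culture inhibitory dose (TCID50).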

The nature of series [7]: The 90% inhibitory concentration expresses cellular toxicity measured against normal human granulocyte-monocyte cells.
A short description of series [8]: Cellular toxicity was measured in normal human granulocyte-monocyte progenitor cells (CFU-GM). As to conditions: read-out: ID50 (the source's name).
For series [9], the system named is CCRF-CEM. The series can be described thus: Cellular toxicity measured in CEM cells.

Turning to `Cc1cn([C@H]2CC[C@@H](COP(=O)(O)OP(=O)(O)OP(=O)(O)O)O2)c(=O)[nH]c1=O`, the pKi in series [1] is 7.30; in series [2], 4.08.

For the compound `Cc1cn([C@H]2C=C[C@@H](COP(=O)(O)OP(=O)(O)OP(=O)(O)O)O2)c(=O)[nH]c1=O` [STAVUDINE TRIPHOSPHATE], the pKi was 7.49 in [1] and 4.15 in series [2].

With `Cc1cn([C@H]2C=C[C@@H](CO)O2)c(=O)[nH]c1=O` [STAVUDINE], the pIC50 in the series with CCRF-CEM [3] is 6.82. Also, the results for the CC50 (in series [4]; in the series on CCRF-CEM [6]) were 10 µM and 90 µM, respectively. The ID50 in series [5] was determined as 100 µM. In [7], this compound had an ID90 of more than 100 µM.

On to `Cc1cn([C@H]2C[C@H](N=[N+]=[N-])[C@@H](COP(=O)(O)OP(=O)(O)OP(=O)(O)O)O2)c(=O)[nH]c1=O` [ZIDOVUDINE TRIPHOSPHATE], for which the pKi in series [1] is 8.15; in series [2] it was 4.08.

On to `Cc1cn([C@H]2C[C@H](N=[N+]=[N-])[C@@H](CO)O2)c(=O)[nH]c1=O` [ZIDOVUDINE], for which the pIC50 in the series with CCRF-CEM [3] was 7.00. The values for the CC50 (in series [8]; in [4]; with CCRF-CEM [9]) were 1 µM, 6.7 µM and 29 µM, respectively. The compound further gave an ID90 in [7] of 20 µM.

What is called pKi is the negative decadic logarithm of the Ki, by convention in mol/L. A low value points to a large Ki.

Values taken from ChEMBL document CHEMBL1124401, “1-(2,3-Dideoxy-beta-D-glycero-pent-2-enofuranosyl)thymine. A highly potent and selective anti-HIV agent” (J Med Chem, 1989).
